Experimental data taken from ChEMBL document CHEMBL4715683, “Discovery and characterization of a novel peptide inhibitor against influenza neuraminidase” (RSC Med Chem, 2020).
Active and inactive are the calls of the source. No cut-off for these calls is given here.

What was measured:
[1] = Inhibition of Influenza A virus (H1N1) neuraminidase using 4-MU-NANA as substrate preincubated for 1 hr followed by substrate addition and measured after 18 hrs by fluorescence method
Outline: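 Peptide dilutions were preincubated with diluted H1N1 virus for 1 h at 37 °C. 4-MU-NANA was then added and reactions ran 18 h at 37 °C. Released 4-methylumbelliferone was read by fluorescence (Ex 355/Em 460). IC50 is the peptide concentration reducing neuraminidase activity by 50%.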

Influenza A virus [2] = test: Antiviral activity against Influenza A virus (H1N1) infected in dog MDCK cells assessed as inhibition of virus-induced cytopathic effect treated 1 hr post infection and measured after 48 hrs by CCK-8 assay; assay type: functional, organism-based
Influenza A virus [3] = test: Antiviral activity against Influenza A virus H5N1 infected in dog MDCK cells assessed as inhibition of virus-induced cytopathic effect treated 1 hr post infection and measured after 48 hrs by CCK-8 assay; assay type: functional, organism-based
[4] = Binding affinity to influenza neuraminidase incubated for 2 hrs by ELISA; parameters: species or system Influenza A virus
Outline: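 His-tagged neuraminidase expressed in E. coli BL21 and Ni-affinity purified was immobilised and blocked with BSA. Biotinylated peptides at varied concentrations were bound at 37 °C for 2 h, followed by streptavidin-HRP for 1 h and HRP substrate for 15 min, then OD450. Kd came from fitting background-subtracted absorbance against peptide concentration.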

[5] = Hemolytic activity in rabbit red blood cells incubated for 60 mins; assay type: ADME, cell-based, Oryctolagus cuniculus, Erythrocyte; conditions: red blood cells (erythrocytes)
Outline: (§1)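 Fibrinogen-free rabbit blood was mixed with 0.9% saline and centrifuged to give a 2% red cell suspension. Peptide solutions were combined with the suspension, kept 60 min at 37 °C and centrifuged. Supernatant OD600 gave hemolysis, and HC50 is the 50% hemolytic concentration.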

Influenza A virus [6] = test: Antiviral activity against Influenza A virus (H1N1) infected in BALB/c mouse assessed as animal survival rate at 50 mg/kg/day, iv administered for 7 days and monitored for 15 days relative to control; assay type: functional; conditions: time 7 day
Outline: (§2)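 Six-week-old male Balb/c mice, randomised into normal, PBS control and treated groups. Dosing began 4 h after H1N1 inoculation: peptide at 1 mg kg−1 per day or oseltamivir carboxylate at 50 mg kg−1 per day, iv once daily for seven days. Body weight and mortality were followed for 15 consecutive days; n = 6.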

Influenza A virus (H1N1) = test: Inhibition of Influenza A virus (H1N1) neuraminidase at 25 uM using 4-MU-NANA as substrate after 60 mins by fluorescence method relative to control
Outline: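 Time-course format: neuraminidase incubated with peptide (25 μM) in the presence of 4-MU-NANA substrate for up to 180 min. Fluorescence intensity read at successive time points and expressed as inhibition ratio. Mean ± SD, n = 6.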

Erythrocyte = test: Hemolytic activity in rabbit red blood cells at 100 uM incubated for 60 mins; assay type: ADME, cell-based, Oryctolagus cuniculus; conditions: 1 h; outline: as §1
HEK-293T = test: Cytotoxicity against human HEK293T cells at 50 uM incubated for 48 hrs by CCK-8 assay; assay type: cell-based
Outline: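 HEK 293T cells were seeded at 5000 per well in DMEM with 10% FBS. Peptides were added at 0.78 to 50 μM for 48 h, and viability was read by CCK-8.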

[7] = […] assessed as compound remaining after 18 hrs by RP-HPLC analysis; assay type: ADME, cell-free; conditions: human, plasma
[8] = Drug uptake in human HEK293T cells at 2 uM measured upto 12 hrs by using rhodamine-labeled peptide by flow cytometric analysis; assay type: ADME, cell-based; conditions: hek-293t
Outline: (§3)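 HEK 293T cells were given rhodamine-labelled peptides at 2 μM and sampled at 2, 4, 8 and 12 h. Cells were PBS-washed, fixed in 4% paraformaldehyde and DAPI-stained, then examined by laser scanning confocal microscopy and by FACS.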

[9] = Drug uptake in human HEK293T cells at 2 uM measured upto 12 hrs by using rhodamine-labeled peptide by DAPI staining based laser scanning confocal microscopic analysis; assay type: ADME, cell-based; conditions: hek-293t; outline: as §3
Influenza A virus [10] = test: Antiviral activity against Influenza A virus (H1N1) infected in BALB/c mouse assessed as animal survival rate at 1 mg/kg/day, iv administered for 7 days and monitored for 15 days relative to control; assay type: functional; conditions: time 7 day; outline: as §2
Influenza A virus [11] = test: Antiviral activity against Influenza A virus (H1N1) infected in BALB/c mouse assessed as recovery of normal body weight at 1 mg/kg/day, iv measured after 6 days; assay type: functional, organism-based; conditions: time 6.0 day; outline: as §2
Influenza A virus [12] = test: Antiviral activity against Influenza A virus (H1N1) infected in BALB/c mouse assessed as reduction in lung index at 1 mg/kg/day, iv administered for 7 days and measured after 15 days; assay type: functional, organism-based; conditions: time 7.0 day
Influenza A virus [13] = test: Antiviral activity against Influenza A virus (H1N1) infected in BALB/c mouse assessed as decrease in TNF-alpha expression at 1 mg/kg/day, iv measured on day 2 and day 4 by ELISA; assay type: functional, organism-based; conditions: time 2-4 day
Outline: (§4)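 Balb/c mice were infected with H1N1 and treated iv once daily for seven days (peptide 1 mg kg−1 per day, starting 4 h post-inoculation), with PBS control and healthy groups. Serum was taken on days 2 and 4 post-inoculation. TNF-α, IL-6 and IFN-γ were measured by ELISA at A450. n = 6; Student's t test against the normal group.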

Influenza A virus [14] = test: Antiviral activity against Influenza A virus (H1N1) infected in BALB/c mouse assessed as decrease in IL6 expression at 1 mg/kg/day, iv measured on day 2 and day 4 by ELISA; assay type: functional, organism-based; conditions: time 2-4 day; outline: as §4
Influenza A virus [15] = test: Antiviral activity against Influenza A virus (H1N1) infected in BALB/c mouse assessed as decrease in INFgamma expression at 1 mg/kg/day, iv measured on day 2 and day 4 by ELISA; assay type: functional, organism-based; conditions: time 2-4 day; outline: as §4
[16] = Drug uptake in human HEK293T cells at 2 uM incubated for 12 hrs by HPLC analysis; assay type: ADME, cell-based; conditions: hek-293t
Outline: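 HEK 293T cells were exposed to peptide at 2 μM for 12 h, washed twice with PBS and lysed; proteins were precipitated. Peptide was read by HPLC on a C18 column with 0.1% TFA in water and 0.1% TFA in 80% acetonitrile, gradient 14–34% B over 0–20 min, 1 mL min−1.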

| SMILES | IC50 [1] | IC50 (Influenza A virus [2]) | IC50 (Influenza A virus [3]) | Kd [4] | HC50 at 1 h [5] | Activity (Influenza A virus [6]) | inhibition (Influenza A virus (H1N1)) | Activity (Erythrocyte) | Activity (HEK-293T) | Stabilty [7] | Drug uptake [8] | Drug uptake [9] | Activity (Influenza A virus [10]) | Activity (Influenza A virus [11]) | Activity (Influenza A virus [12]) | Activity (Influenza A virus [13]) | Activity (Influenza A virus [14]) | Activity (Influenza A virus [15]) | Drug uptake [16] |
| --- | --- | --- | --- | --- | --- | --- | --- | --- | --- | --- | --- | --- | --- | --- | --- | --- | --- | --- | --- |
| C[C@H](NC(=O)[C@@H](NC(=O)[C@H](CCCCN)NC(=O)[C@H](Cc1c[nH]cn1)NC(=O)[C@H](Cc1ccccc1)NC(=O)[C@H](CCC(=O)O)NC(=O)[C@H](N)CCCCN)[C@@H](C)O)C(=O)N[C@@H](CCC(N)=O)C(=O)N1CCC[C@H]1C(=O)O | < 25 µM | 16.6 µM | 25.4 µM | 0.0286 µM | 25 µM | – | – | – | – | – | – | – | – | – | – | – | – | – | – |
| CCC(CC)O[C@@H]1C=C(C(=O)O)C[C@H](N)[C@H]1NC(C)=O [OSELTAMIVIR CARBOXYLATE] | – | 0.0113 µM | 0.0056 µM | – | – | 100% | – | – | – | – | – | – | – | – | – | – | – | – | – |
| C[C@H](NC(=O)[C@@H]1CCCN1C(=O)[C@H](CCCCN)NC(=O)[C@@H](CCCNC(=N)N)NC(=O)[C@@H](CCCNC(=N)N)NC(=O)[C@H](N)CCC(=O)O)C(=O)N[C@@H](CCC(N)=O)C(=O)N1CCC[C@H]1C(=O)O | 4.25 µM | 2.26 µM | 1.46 µM | 0.011 µM | 25 µM | – | 100% | Non-Toxic | Non-Toxic | Stable | Active | Active | 90% | Active | Active | Active | Active | Active | Active |
| CC(C)C[C@H](NC(=O)[C@@H](CCCNC(=N)N)NC(=O)[C@H](CCCCN)NC(=O)[C@H](N)Cc1c[nH]c2ccccc12)C(=O)N[C@@H](Cc1c[nH]cn1)C(=O)N[C@@H](Cc1c[nH]cn1)C(=O)N[C@@H](CCCCN)C(=O)N1CCC[C@H]1C(=O)N[C@@H](C)C(=O)O | < 25 µM | 16 µM | 17.9 µM | 0.019 µM | 25 µM | – | – | Non-Toxic | Non-Toxic | – | – | – | – | – | – | – | – | – | – |
| CC(C)C[C@H](NC(=O)[C@@H]1CCCN1C(=O)[C@H](CCCNC(=N)N)NC(=O)[C@@H](CCCNC(=N)N)NC(=O)[C@@H](CCCNC(=N)N)NC(=O)[C@H](N)Cc1ccccc1)C(=O)N[C@@H](CCCNC(=N)N)C(=O)N[C@@H](C)C(=O)O | – | 22.7 µM | 50.2 µM | – | 25 µM | – | – | Non-Toxic | Non-Toxic | – | – | – | – | – | – | – | – | – | – |
| CSCC[C@H](NC(=O)[C@@H](NC(=O)[C@@H](CCCNC(=N)N)NC(=O)[C@@H](Cc1ccccc1)NC(=O)[C@H](N)CCC(=O)O)[C@@H](C)O)C(=O)N[C@H](C(=O)N[C@@H](Cc1c[nH]cn1)C(=O)N1CCC[C@H]1C(=O)N[C@@H](CCCCN)C(=O)O)C(C)C | – | 15.7 µM | 23.8 µM | 0.0203 µM | 25 µM | – | – | Non-Toxic | Non-Toxic | – | – | – | – | – | – | – | – | – | – |
| C[C@H](NC(=O)[C@@H]1CCCN1C(=O)[C@H](CCCCN)NC(=O)[C@H](CCC(=O)O)NC(=O)[C@@H](CCC(=O)O)NC(=O)[C@H](N)CCC(=O)O)C(=O)N[C@@H](CCC(N)=O)C(=O)N1CCC[C@H]1C(=O)O | – | 36.1 µM | 64.3 µM | – | 25 µM | – | – | – | – | – | – | – | – | – | – | – | – | – | – |
| C[C@H](NC(=O)[C@H](CCC(N)=O)NC(=O)[C@H](C)NC(=O)[C@H](Cc1c[nH]cn1)NC(=O)[C@H](CCCCN)NC(=O)[C@H](CCCNC(=N)N)NC(=O)[C@@H](CC(=O)O)NC(=O)[C@H](N)CCC(=O)O)C(=O)O | < 25 µM | 3.08 µM | 3.32 µM | 0.0366 µM | 25 µM | – | – | – | – | – | – | – | – | – | – | – | – | – | – |
| C[C@H](NC(=O)[C@@H]1CCCN1C(=O)[C@H](CCCCN)NC(=O)[C@H](CCCNC(=N)N)NC(=O)[C@@H](Cc1c[nH]c2ccccc12)NC(=O)CN)C(=O)N[C@@H](CCC(N)=O)C(=O)N1CCC[C@H]1C(=O)O | – | 36 µM | 27.5 µM | 0.0277 µM | 25 µM | – | – | Non-Toxic | Non-Toxic | Stable | Active | Active | – | Active | Active | Active | Active | Active | Active |
| C[C@H](NC(=O)[C@@H]1CCCN1C(=O)[C@H](CCCCN)NC(=O)[C@@H](CCCNC(=N)N)NC(=O)[C@H](Cc1c[nH]cn1)NC(=O)CN)C(=O)N[C@@H](CCC(N)=O)C(=O)N1CCC[C@H]1C(=O)O | < 25 µM | 28.4 µM | 31.3 µM | – | 25 µM | – | – | – | – | – | – | – | – | – | – | – | – | – | – |
| C[C@H](NC(=O)[C@@H](NC(=O)[C@H](CCCCN)NC(=O)[C@@H](Cc1c[nH]cn1)NC(=O)[C@@H](CC(=O)O)NC(=O)[C@@H](N)CC(=O)O)[C@@H](C)O)C(=O)N[C@@H](Cc1c[nH]cn1)C(=O)N[C@@H](CCC(N)=O)C(=O)O | – | 28.4 µM | 48.2 µM | 0.0386 µM | 25 µM | – | – | – | – | – | – | – | – | – | – | – | – | – | – |
